Test results as given in ChEMBL document CHEMBL4038327, “Inhibitory Kappa B Kinase α (IKKα) Inhibitors That Recapitulate Their Selectivity in Cells against Isoform-Related Biomarkers” (J Med Chem, 2017).

Key:
[1] = target: T1, Inhibitor of nuclear factor kappa-B kinase subunit beta (Homo sapiens, UniProt O14920); experiment: Inhibition of IKKbeta in human U2OS cells assessed as TNFalpha induced IkBalpha degradation at 100 uM preincubated for 1 hr followed by TNFalpha stimulation for 30 mins by Western blot analysis; type: cell-based; conditions: 0.5 h
T1 sequence (O14920 whole entry): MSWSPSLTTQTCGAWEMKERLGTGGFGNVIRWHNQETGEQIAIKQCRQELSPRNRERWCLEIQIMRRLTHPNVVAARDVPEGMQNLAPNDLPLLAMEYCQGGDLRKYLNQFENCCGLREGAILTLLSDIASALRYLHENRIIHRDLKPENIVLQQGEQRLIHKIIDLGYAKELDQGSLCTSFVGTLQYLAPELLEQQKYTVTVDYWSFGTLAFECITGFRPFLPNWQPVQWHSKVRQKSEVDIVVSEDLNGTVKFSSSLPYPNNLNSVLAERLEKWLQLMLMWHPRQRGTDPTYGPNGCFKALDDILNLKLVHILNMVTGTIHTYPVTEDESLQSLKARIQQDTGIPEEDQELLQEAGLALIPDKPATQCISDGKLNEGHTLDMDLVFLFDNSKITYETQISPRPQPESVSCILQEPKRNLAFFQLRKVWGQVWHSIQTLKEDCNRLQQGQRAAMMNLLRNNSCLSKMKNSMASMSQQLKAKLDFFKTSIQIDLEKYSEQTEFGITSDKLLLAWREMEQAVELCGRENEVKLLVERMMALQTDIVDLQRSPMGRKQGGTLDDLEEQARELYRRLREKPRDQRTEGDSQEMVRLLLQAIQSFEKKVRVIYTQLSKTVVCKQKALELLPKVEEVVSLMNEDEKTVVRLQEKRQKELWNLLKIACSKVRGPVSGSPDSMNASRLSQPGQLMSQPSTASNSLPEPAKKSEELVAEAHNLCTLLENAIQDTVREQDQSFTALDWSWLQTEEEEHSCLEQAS
How it was run: (§1)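 U2OS cells were grown in McCoy's 5A medium at 37 °C under 5% CO2 and made quiescent by 24 h serum deprivation. They were then pretreated with compound before agonist stimulation in serum-free medium. Phospho-p100, IκBα levels and phospho-p65 (Ser536) were assessed by Western blot.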

[2] = target: T1, Inhibitor of nuclear factor kappa-B kinase subunit beta; experiment: Inhibition of IKKbeta in human U2OS cells assessed as decrease in TNFalpha induced p65 phosphorylation at ser536 residues at 100 uM preincubated for 1 hr followed by TNFalpha stimulation for 30 mins by Western blot analysis; type: cell-based; conditions: 0.5 h; how it was run: as §1
[3] = target: T2, Inhibitor of nuclear factor kappa-B kinase subunit alpha (Homo sapiens) (UniProt O15111); experiment: (§2) Inhibition of IKKalpha in human U2OS cells assessed as decrease in FCS induced p100 phosphorylation at ser866/870 residues preincubated for 1 hr followed by FCS stimulation for 4 hrs by Western blot analysis; type: cell-based; how it was run: as §1
T2 sequence (whole entry): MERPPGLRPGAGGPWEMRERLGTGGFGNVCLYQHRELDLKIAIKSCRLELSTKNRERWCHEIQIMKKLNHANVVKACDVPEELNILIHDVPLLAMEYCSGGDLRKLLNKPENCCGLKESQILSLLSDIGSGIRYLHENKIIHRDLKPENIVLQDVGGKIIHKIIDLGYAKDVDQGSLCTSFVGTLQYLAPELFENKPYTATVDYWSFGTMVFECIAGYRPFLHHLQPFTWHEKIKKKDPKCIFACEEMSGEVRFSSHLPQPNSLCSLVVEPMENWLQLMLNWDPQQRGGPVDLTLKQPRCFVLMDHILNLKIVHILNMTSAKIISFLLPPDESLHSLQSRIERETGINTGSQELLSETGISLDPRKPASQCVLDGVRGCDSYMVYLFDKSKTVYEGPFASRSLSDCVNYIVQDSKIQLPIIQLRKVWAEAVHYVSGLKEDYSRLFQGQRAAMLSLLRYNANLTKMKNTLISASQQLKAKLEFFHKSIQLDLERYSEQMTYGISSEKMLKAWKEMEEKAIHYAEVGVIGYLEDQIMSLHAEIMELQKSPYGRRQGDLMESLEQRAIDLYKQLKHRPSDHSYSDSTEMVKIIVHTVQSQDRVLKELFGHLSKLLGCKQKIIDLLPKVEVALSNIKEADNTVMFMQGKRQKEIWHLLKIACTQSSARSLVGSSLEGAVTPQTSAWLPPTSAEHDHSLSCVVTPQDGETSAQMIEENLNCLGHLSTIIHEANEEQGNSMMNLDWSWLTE

[4] = target: T3, Inhibitor of nuclear factor kappa-B kinase subunit alpha (Homo sapiens, UniProt O15111); experiment: as §2; type: cell-based; how it was run: as §1
T3 sequence (O15111 whole entry): T2 sequence (whole entry)

[5] = target: T4, Inhibitor of nuclear factor kappa-B kinase subunit alpha (Mus musculus) (UniProt Q60680); experiment: Inhibition of IKKalpha in IKKbeta knockout mouse embryonic fibroblast cells harboring Adv.NF-kB.luc assessed as IL-1beta induced NF-kB transcriptional activation at 100 uM pretreated for 1 hr followed by IL-1beta stimulation for 6 hrs by luciferase reporter gene assay relative to control; parameters: scale not given: the % may be the effect or the level left
T4 sequence (whole entry): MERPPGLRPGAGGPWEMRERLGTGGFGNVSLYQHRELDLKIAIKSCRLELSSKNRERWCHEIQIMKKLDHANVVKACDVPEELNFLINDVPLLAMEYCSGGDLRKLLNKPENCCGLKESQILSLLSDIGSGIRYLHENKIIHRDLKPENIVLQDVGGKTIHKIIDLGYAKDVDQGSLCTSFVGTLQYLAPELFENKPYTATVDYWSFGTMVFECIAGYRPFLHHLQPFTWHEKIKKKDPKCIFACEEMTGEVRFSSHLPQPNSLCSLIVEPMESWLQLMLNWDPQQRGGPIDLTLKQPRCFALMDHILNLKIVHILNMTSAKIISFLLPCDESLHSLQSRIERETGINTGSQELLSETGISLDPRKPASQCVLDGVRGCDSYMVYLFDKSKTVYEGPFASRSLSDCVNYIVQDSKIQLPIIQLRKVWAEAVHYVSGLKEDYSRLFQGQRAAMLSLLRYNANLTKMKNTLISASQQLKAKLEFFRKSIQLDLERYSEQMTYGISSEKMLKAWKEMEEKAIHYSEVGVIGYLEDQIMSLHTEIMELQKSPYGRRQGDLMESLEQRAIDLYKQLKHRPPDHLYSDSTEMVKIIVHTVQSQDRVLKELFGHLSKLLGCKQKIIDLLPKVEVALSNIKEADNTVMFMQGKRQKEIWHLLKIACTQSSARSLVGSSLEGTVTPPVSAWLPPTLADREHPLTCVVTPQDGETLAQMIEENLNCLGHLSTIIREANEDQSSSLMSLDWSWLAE
How it was run: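 IKKβ knockout MEFs infected with Adv.NF-kB.luc (up to 300 pfu/cell, 24 h, 10% DMEM), replated and serum-starved 24 h. Pretreated 1 h with compound, then IL-1β (10 ng/mL) for 6 h. Lysis buffer contained 0.2 mM luciferin, and luminescence was read as RLU. Results are expressed as % of IL-1β + DMSO stimulation.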

[6] = target: T3, Inhibitor of nuclear factor kappa-B kinase subunit alpha; experiment: Inhibition of recombinant human N-terminal GST-tagged IKKalpha (1 to 745 residues) expressed in baculovirus expression system using biotinylated IkBalpha as substrate after 60 mins by DELFIA
[7] = target: T1, Inhibitor of nuclear factor kappa-B kinase subunit beta; experiment: Inhibition of recombinant full length human IKKbeta expressed in baculovirus infected sf9 insect cells using biotinylated IkBalpha as substrate after 60 mins by DELFIA
How it was run: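 Recombinant IKKβ (37 nM) was incubated with biotinylated IκB-α (Ser32) peptide (0.375 μM) and 40 μM ATP in Tris-HCl pH 7.5 with MgCl2, EDTA, DTT and BSA for 60 min at 30 °C. The reaction was quenched with EDTA and captured on streptavidin. Detection used anti-phospho-IκBα (Ser32/36) mAb plus Eu-anti-mouse IgG, read by time-resolved fluorescence (340/615 nm). Apparent Ki was obtained via Cheng–Prusoff, n=3.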

N#Cc1c[nH]c2nc(N)nc(-c3ccc(CO)cc3)c12
inhibition (INH) [1]: Not Active
inhibition (INH) [2]: Not Active
inhibition [3]: Dose-dependent effect
IC50 [4]: 13900 to 19100 nM
Activity [5]: 18.8%
Ki [6]: 650 nM
Ki [7]: 2300 nM
